Changes are numbered by the printed parent chain.
Legend:
[1] = target: T1, Nonstructural protein 5A (Hepatitis C virus) (UniProt Q5L478); experiment: Inhibition of NS5A K24R mutant in HCV genotype 1a infected in HuH7 replicon cells assessed as decrease in viral replication after 3 days by RT-PCR method; type: cell-based; conditions: Hepatitis C virus subtype 1a
T1 sequence (whole entry): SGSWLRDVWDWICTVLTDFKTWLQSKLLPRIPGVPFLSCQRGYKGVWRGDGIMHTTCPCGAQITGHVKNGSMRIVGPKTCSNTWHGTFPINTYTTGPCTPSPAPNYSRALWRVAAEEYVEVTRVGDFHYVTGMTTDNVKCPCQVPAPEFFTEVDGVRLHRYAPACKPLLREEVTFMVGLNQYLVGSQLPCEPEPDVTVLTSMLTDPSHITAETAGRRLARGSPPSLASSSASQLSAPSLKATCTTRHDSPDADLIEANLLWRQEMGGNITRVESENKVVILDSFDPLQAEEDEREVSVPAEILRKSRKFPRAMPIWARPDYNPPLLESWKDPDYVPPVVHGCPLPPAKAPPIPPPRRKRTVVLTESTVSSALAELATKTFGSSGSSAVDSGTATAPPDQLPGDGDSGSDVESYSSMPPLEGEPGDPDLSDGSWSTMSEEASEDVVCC

[2] = target: T1, Nonstructural protein 5A (Hepatitis C virus); experiment: Inhibition of NS5A A30K mutant in HCV genotype 3a infected in HuH7 replicon cells assessed as decrease in viral replication after 3 days by RT-PCR method; type: cell-based; conditions: Hepatitis C virus subtype 3a
[3] = Resistance ratio of EC90 for NS5A L28M/Y93H double mutant in HCV genotype 1b infected in HuH7 replicon cells to EC90 for NS5A in HCV genotype 1a infected in HuH7 replicon cells; type: cell-based
[4] = test system: Hepatitis C virus subtype 1a; experiment: Resistance ratio of EC90 for NS5A L31V mutant in HCV genotype 1a infected in HuH7 replicon cells to EC90 for NS5A in HCV genotype 1a infected in HuH7 replicon cells; type: cell-based
[5] = Drug level in Beagle dog at 5 mg/kg, po measured at 24 hrs by LC/MS method; type: ADME, organism-based, Canis lupus familiaris; conditions: in vivo, read-out: Drug uptake
Summary of the method: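 Beagle dogs, two animals per dosing group. Oral dose was given in 10% TWEEN. Blood was collected and spun to plasma, and plasma compound levels were measured by LC/MS.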

[6] = Cmax in Wistar Han rat at 300 mg/kg, po by LC/MS method; type: ADME, organism-based; parameters: dose 300 mg/kg, route oral; conditions: in vivo
Summary of the method: (§1)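 Single rising oral dose study in fed male Wistar Han rats, dosed PO in 10% TWEEN at the indicated doses. Plasma was obtained by centrifuging the blood, and compound levels were determined by LC/MS.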

[7] = test system: T2, Nonstructural protein 5A (Hepatitis C virus), Q5L478 [Y93H]; experiment: Inhibition of NS5A Y93H mutant in HCV genotype 3a infected in HuH7 replicon cells assessed as decrease in viral replication after 3 days by RT-PCR method; type: cell-based; conditions: Hepatitis C virus subtype 3a
T2 sequence (whole entry): T1 sequence (whole entry) with Y93H

[8] = target: T1, Nonstructural protein 5A (Hepatitis C virus); experiment: Inhibition of NS5A A146S mutant in HCV genotype 2b infected in HuH7 replicon cells assessed as decrease in viral replication after 3 days by RT-PCR method; type: cell-based; conditions: Hepatitis C virus subtype 2b
[9] = Resistance ratio of EC90 for NS5A L30H mutant in HCV genotype 4a infected in HuH7 replicon cells to EC90 for NS5A in HCV genotype 1a infected in HuH7 replicon cells; type: cell-based
Huh-7 = experiment: Cytotoxicity against human HuH7 cells assessed as effect on GAPDH mRNA levels up to 25 uM; type: cell-based
Summary of the method: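 Huh-7 cells were exposed to compound up to a top concentration of 25 µM. Cytotoxicity was monitored as the change in GAPDH mRNA levels.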

[10] = Clearance in Beagle dog at 1 mg/kg, iv by LC/MS method; type: ADME, organism-based, Canis lupus familiaris; conditions: in vivo
Summary of the method: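 Beagle dogs, two animals per group, dosed IV at 1 mg/kg in 60% PEG200. Plasma was prepared from collected blood by centrifugation, and compound was quantified by LC/MS.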

[11] = target: T1, Nonstructural protein 5A (Hepatitis C virus); experiment: Inhibition of NS5A M28K mutant in HCV genotype 1a infected in HuH7 replicon cells assessed as decrease in viral replication after 3 days by RT-PCR method; type: cell-based; conditions: Hepatitis C virus subtype 1a
[12] = Resistance ratio of EC90 for NS5A L31M mutant in HCV genotype 2a infected in HuH7 replicon cells to EC90 for NS5A in HCV genotype 1a infected in HuH7 replicon cells; type: cell-based
[13] = target: T1, Nonstructural protein 5A (Hepatitis C virus); experiment: Inhibition of NS5A L31I mutant in HCV genotype 1b infected in HuH7 replicon cells assessed as decrease in viral replication after 3 days by RT-PCR method; type: cell-based; conditions: Hepatitis C virus subtype 1b
[14] = Resistance ratio of EC90 for NS5A A92K mutant in HCV genotype 1b infected in HuH7 replicon cells to EC90 for NS5A in HCV genotype 1a infected in HuH7 replicon cells; type: cell-based
[15] = test system: Hepatitis C virus subtype 1a; experiment: Resistance ratio of EC90 for NS5A R81S mutant in HCV genotype 1a infected in HuH7 replicon cells to EC90 for NS5A in HCV genotype 1a infected in HuH7 replicon cells; type: cell-based
[16] = target: T1, Nonstructural protein 5A (Hepatitis C virus); experiment: Inhibition of NS5A F28Y mutant in HCV genotype 2a infected in HuH7 replicon cells assessed as decrease in viral replication after 3 days by RT-PCR method; type: cell-based; conditions: Hepatitis C virus subtype 2a
[17] = Drug level in Wistar Han rat at 100 mg/kg, po measured at 24 hrs by LC/MS method; type: ADME, organism-based; conditions: in vivo, read-out: Drug uptake; summary of the method: as §1
[18] = test system: Hepatitis C virus subtype 1a; experiment: Resistance ratio of EC90 for NS3 R155K mutant in HCV genotype 1a infected in HuH7 replicon cells to EC90 for NS5A in HCV genotype 1a infected in HuH7 replicon cells; type: cell-based
[19] = Resistance ratio of EC90 for NS5A in HCV genotype 1b infected in HuH7 replicon cells to EC90 for NS5A in HCV genotype 1a infected in HuH7 replicon cells; type: cell-based
[20] = MRT in Wistar Han rat at 100 mg/kg, po by LC/MS method; type: ADME, organism-based; conditions: in vivo; summary of the method: as §1
[21] = target: T1, Nonstructural protein 5A (Hepatitis C virus); experiment: Inhibition of NS5A A92P mutant in HCV genotype 1a infected in HuH7 replicon cells assessed as decrease in viral replication after 3 days by RT-PCR method; type: cell-based; conditions: Hepatitis C virus subtype 1a

COC(=O)N[C@H](C(=O)N1CCC[C@H]1c1ncc(-c2cc(F)c3c(c2)O[C@@H](c2ccc(C4CC4)s2)n2c-3cc3cc(-c4cnc([C@@H]5CCCN5C(=O)[C@@H](NC(=O)OC)[C@@H]5CCOC(C)(C)C5)[nH]4)ccc32)[nH]1)C(C)C
EC90 [1]: 0.34 pM
EC90 [2]: 18 pM
Ratio [3]: 15
Ratio [4]: 1
concentration at 24 h [5]: 29 nM
Cmax [6]: 1060 nM
EC90 [7]: 2400 pM
EC90 [8]: 3.4 pM
Ratio [9]: 17
Activity (Huh-7): Non-Toxic
clearance [10]: 2.9 mL/min/kg
EC90 [11]: 420 pM
Ratio [12]: 6
EC90 [13]: 21 pM
Ratio [14]: 6
Ratio [15]: < 1
EC90 [16]: 69 pM
concentration at 24 h [17]: 72 nM
Ratio [18]: < 1
Ratio [19]: 1
MRT [20]: 12.4 h
EC90 [21]: 0.14 pM
